Experimental findings from the EternaBench riboswitch data are described below.

The data set deals with MS2 coat protein. Description: apparent Kd, MS2 coat protein; higher = weaker binding; RNA-MaP array; FMN 200 µM where present. Put shortly:
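Each design was made on Illumina sequencing-chip clusters by stalled E. coli RNA polymerase and titrated with SNAP-549-labelled MS2 coat protein from 0.7 or 1.5 nM, doubling to 3 µM, in the absence and then the presence of constant ligand. The buffer was 100 mM Tris-HCl pH 7.5, 80 mM KCl, 4 mM MgCl2, BSA, DTT, yeast tRNA and Tween-20. The apparent Kd is the median of filtered per-cluster fits of binding curves, with green signal normalised to red-channel RNA signal and control-cluster median Fmax.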

Setting [1] is: designed as: OFF switch for flavin mononucleotide, no ligand.
Setting [2] is: ligand present: flavin mononucleotide, designed as: OFF switch for flavin mononucleotide.
Setting [3] is: designed as: ON switch for flavin mononucleotide, no ligand.
Setting [4] is: ligand present: flavin mononucleotide, designed as: ON switch for flavin mononucleotide.

What is called apparent Kd is the concentration giving half-maximal binding under the conditions of the assay. As to “AUGCGUCGAGAGGAUAUUUGCGAGGUGACCAGCAAAGAAGGUUCGACAUGAGGAUCACCCAUGUCCAGCAUUUG”, the “apparent Kd” value runs as follows: under setting [1], 34.2 nM; under setting [2], 72.8 nM.
With “ACGCAGAGAGGAUAUACAUGAGGAUCACCCAUGUAUAAACGCACUAACUCUCCUCACUGUAGAAGGCUCAUGCA”, the “apparent Kd” value turned out to be 11.7 nM under setting [1] and 20.4 nM under setting [2].
Consider “GCUCGAUGCGCUGAGCACAUGAGGAUCACCCAUGUAAAUGGUCAGGAUAUUUACGUGCUUUAUGUAGAGAAGGGACCAUCGAGC”, for which the “apparent Kd” value under setting [3] was 286 nM and the “apparent Kd” value under setting [4] is 30.9 nM.
Turning to “AUAAUGUGAGGAUAUCAGUCGACUAGCUGCGGCUAGUCGACUGAGAAGGCACAUGAGGAUCACCCAUGUGUUUC”, the “apparent Kd” value under setting [1] stood at 17.9 nM and the “apparent Kd” value under setting [2] amounted to 40.8 nM.
In the case of “GGAGGACAUGAGGAUCACCCAUGUGGAUGAACGCUAGGAUAUGCGUGCAGGAAGAGUGGAGCAGAAGGAGUGGGUU”, the “apparent Kd” value by setting is: under setting [3], 28.2 nM; under setting [4], 23.2 nM.
In the case of “UUCAGACAUGAGGAUCACCCAUGUGAGGAUAUGAUGCGAUCGUCGAAAGACGAUAGCAUCAGAAGGCACAAAUG”, the “apparent Kd” value is, setting by setting: under setting [1], 103 nM; under setting [2], 156 nM.
The like results for “CAGUACUGAGGAUAUACAUGAGGAUCACCCAUGUGUUCCAGCUAGGAAACUAGCGAAAGUAGAAGGCAGUACUG” were, in that order, 23.3 nM and 551 nM.
As for “CCCUCAACAUGAGGAUCACCCAUGUAGGAUAUCGCUAUUGUAAUCAUGAAACAUGAUUACAAUAGCGAGAAGGACAUAUGCAAA”, the “apparent Kd” value was determined as 25.2 nM under setting [1] and 126 nM under setting [2].
“UCUUAUUGCAAGGAUAUGCUAUUUAUUUUUUUUGCAGAAGGUGCAACAUGAGGAUCACCCAUGUUUCCGGGCAU”: the “apparent Kd” value came out at 19.2 nM under setting [1] and 42.7 nM under setting [2].
In the case of “GUCGGAAACGACAAAAGUAUGGAUCCAGAAGGCAUGAAACAUGAGGAUCACCCAUGUCAAAGAUAUGAGGAUAUGGAUCCAUAC”, the “apparent Kd” value was 4.64 nM under setting [3] and 4.01 nM under setting [4].
Regarding “ACUAAGGAGGUAGGAUAUUGUGUGGUGGCCGGGCUCCCACGGCGAGCGGCACAAGAAGGAUCCCUACAUGAGGAUCACCCAUGU”, the “apparent Kd” value is, setting by setting: under setting [3], 24 nM; under setting [4], 16.4 nM.
“CACCGUUACAGAGGAUAUCUUACAUGAGGAUCACCCAUGUAAUAAAUGAGAAUUUCGGAUGUAUGAGAGAAGGCUGGAAUCGGC”: the “apparent Kd” value reads like this: under setting [1], 23.2 nM; under setting [2], 22 nM.
As for “UGAUCGGAGACAGGAUAUGUGACUGCAUAGUGCACAGAAGGGUCUACAUGAGGAUCACCCAUGUCACCGAACAUCAAACAACAA”, the “apparent Kd” value by setting is: under setting [3], 433 nM; under setting [4], 41.9 nM.
The like results for “GCACCAUUGCAAGGAUAUCCUACAGAGGGUGCAGGAGAAGGUGCAUUGGUGAGACUAUAGGACAUGAGGAUCACCCAUGUACCG” were, in that order, 68 nM and 32.7 nM.
As for “GAGAAGUCAGGAUAUGCAUGGCGGGACUUGCGUCGUGGCGUGCAGAAGGGACAUGAGGAUCACCCAUGUGGAGC”, the “apparent Kd” value reads like this: under setting [1], 114 nM; under setting [2], 161 nM.
In the case of “GUUACACAUGAGGAUCACCCAUGUAAGGAUAUGCUGCGGUCGCGCUGACGUGACUGCAGCAGAAGGUACAAUUG”, the “apparent Kd” value was 84.7 nM under setting [1] and 88.6 nM under setting [2].
Regarding “CCUCUACAUGAGGAUCACCCAUGUGAGGAUAUAAGAUUGCGAAUUCCGCACUACGGUCUUAGAAGGCGCGUGGA”, the “apparent Kd” value was determined as 16.4 nM under setting [1] and 30.5 nM under setting [2].
With “UUGGACGUCGUAGGAUAUGUAGGAUAUUCCGACAUGAGGAUCACCCAUGUUGACAUGGAAGAAGGACAGAAGGACGAUGUCCAU”, the “apparent Kd” value is, setting by setting: under setting [3], 4.14 nM; under setting [4], 3.48 nM.
Regarding “GCAUACAUUCGAGGAUAUCGGUGAACAAAUUAACGAGAAGGCGAUAGAAUGUCUCAUCUUAUGAACAUGAGGAUCACCCAUGUA”, the “apparent Kd” value runs as follows: under setting [3], 30 nM; under setting [4], 26.2 nM.
For “AUAUCCGAAGCAGGAUAUCGGCAAGGUGUCGAGGUAGAGCGUACUCACAUGAGGAUCACCCAUGUCGAGAAGGGCUACAGGAUG”, the “apparent Kd” value stood at 16.8 nM under setting [1] and 72.4 nM under setting [2].
In the case of “UAUUAUCACGAAGGAUAUGCUUACAUGAGGAUCACCCAUGUAUGUAUAUUGAUCCAGCGUAUUGAGCAGAAGGUCGUGAGUAAA”, the “apparent Kd” value is 21.8 nM under setting [1] and 75.8 nM under setting [2].
On to “GAGCUGUGAGGAUAUACAUGAGGAUCACCCAUGUUAAGGAAGUCGGGAUUAAUUUAGUGUAGAAGGCACUUAUU”, for which the “apparent Kd” value reads like this: under setting [1], 39.9 nM; under setting [2], 41.6 nM.
Consider “GGAAGGUCAGGAUAUGCGAGGGAGUGGGAAAUAGGAUGGUAGCAGAAGGGACAUGAGGAUCACCCAUGUUAGGA”, for which the “apparent Kd” value by setting is: under setting [1], 31 nM; under setting [2], 27.3 nM.
Consider “GUAGAGUAAGGAUAUGUUGAAUAGGAUAGAAUGGUUAGAAAGCAGAAGGUACAUGAGGAUCACCCAUGUAAUGU”, for which the “apparent Kd” value is 22.6 nM under setting [1] and 21 nM under setting [2].
With “CGUCGAUACCAGAAGGACAUGAGGAUCACCCAUGUAGGAUAUGGGUGACCGGGAUGGCGGACACGCUGCCCGGGCACAUGCGAC”, the “apparent Kd” value reads like this: under setting [3], 10.6 nM; under setting [4], 7.79 nM.
For “GUGUAGGGAGGAUAUACAUGAGGAUCACCCAUGUGAAUAAGAUAGAAUAAGAUAAAGUGUAGAAGGUCUAGUGU”, the “apparent Kd” value under setting [1] is 66 nM and the “apparent Kd” value under setting [2] worked out at 51.9 nM.
Take “GCUCUAUGCUAGAAGGCGUGAAACAUGAGGAUCACCCAUGUCAGAGAUAUGAGGAUAUGGCAUAGAGCAAAAGACGGAAACGUC”: the “apparent Kd” value came out at 18.7 nM under setting [3] and 5.25 nM under setting [4].
For the sequence “GGGUACACCGGAGGAUAUCAUGUAAAUACAUGAGGAUCACCCAUGUCGAUGGAGACAUCGGAGAUUGAGAAGGCCGAUGUACCG”, the “apparent Kd” value amounted to 155 nM under setting [3] and 9.1 nM under setting [4].
In the case of “AUAUAAAAUAUAGGAUAUGGAAACAUGAGGAUCACCCAUGUAUGAUAAGAUAAAUUAUGAUAUAGCCAGAAGGAUACAAUAUAA”, the “apparent Kd” value under setting [3] came out at 31.3 nM and the “apparent Kd” value under setting [4] worked out at 38.3 nM.
Regarding “UUGCUCGUGUGAGGAUAUGCCGCCGUUUCGGCUGCAGAAGGUACUCUGUUACAUGAGGAUCACCCAUGUCUCUGUUGUUUCGUG”, the “apparent Kd” value by setting is: under setting [3], 39 nM; under setting [4], 47.5 nM.
As for “AUCAUGUAAGGAUAUGACUACAUAAAAAAAAAAAAAUGUAGUCAGAAGGUACAUGAGGAUCACCCAUGUACAAA”, the “apparent Kd” value was found to be 22.2 nM under setting [1] and 23.7 nM under setting [2].
Consider “AAUAAACUCACAGGAUAUAGCCGAGGUCGCGUGAACUUACAGGCGACGAGGCUAGAAGGGUGACCACAUGAGGAUCACCCAUGU”, for which the “apparent Kd” value under setting [3] is 985 nM and the “apparent Kd” value under setting [4] worked out at 106 nM.
Regarding “UGCGAUGCAGUUGGCCCUGGGCGAGAGGAUAUGGGCAGCGGGACAUGAGGAUCACCCAUGUUCUCUCAGAAGGCUCGAGCAGGC”, the “apparent Kd” value stood at 256 nM under setting [3] and 91.6 nM under setting [4].
In the case of “AGCUGUGGCAGAGGAUAUACUUCAAUAAUCCAUUGCAAAUAGCGAUGGACAUGAGGAUCACCCAUGUAGAAGGCUGUCUCAGCA”, the “apparent Kd” value under setting [1] came out at 19.9 nM and the “apparent Kd” value under setting [2] amounted to 46.2 nM.
As for “UGUGCGUCAGGAUAUUCUAUUUAUUACAUGAGGAUCACCCAUGUGAAUGUACAAGGGUGUGAAGAAGGGACUUGUC”, the “apparent Kd” value under setting [1] came to 686 nM and the “apparent Kd” value under setting [2] was 526 nM.
In the case of “AUUAUAUAGUAAGGAUAUUGAUUAUUAUUUUAACAUGAGGAUCACCCAUGUAGCCUUAUGUAUAACAAGAAGGUACAUUUAUUA”, the “apparent Kd” value under setting [1] came out at 56.2 nM and the “apparent Kd” value under setting [2] was 58.4 nM.
In the case of “CAGCGACAUGGAGGAUAUAGGGCCCAAGGGCACCUAGAAGGCCAAAAGCAGACAGGUCACAUGAGGAUCACCCAUGUACGCCAG”, the “apparent Kd” value under setting [3] is 241 nM and the “apparent Kd” value under setting [4] was determined as 16.3 nM.
On to “CAGUACUGAGGAUAUACAUGAGGAUCACCCAUGUGUUCCAGCGAGGAAACUAGCAAAAGUAGAAGGCAGUACUG”, for which the “apparent Kd” value runs as follows: under setting [1], 20.4 nM; under setting [2], 278 nM.
For “GAGGAACAUGAGGAUCACCCAUGUGAGGAUAUGCAUAGUGAGGUAGUAGAAGUUGAAUGCAGAAGGUACACUGA”, the “apparent Kd” value under setting [1] was 42.2 nM and the “apparent Kd” value under setting [2] is 32.2 nM.
On to “CGUUGAUGAGGAUAUCGAUGUUAGUACAUGAGGAUCACCCAUGUUAUCCAAGUGUCGUUUCGAGAAGGUAUUGGAC”, for which the “apparent Kd” value reads like this: under setting [1], 216 nM; under setting [2], 348 nM.
As for “CUCAUGUCAGGAUAUCAGUAGUAAAAAAAUAAAAUUACUACUGAGAAGGGACAUGAGGAUCACCCAUGUCCUGG”, the “apparent Kd” value is, setting by setting: under setting [1], 95.8 nM; under setting [2], 17.9 nM.
“AUAUAGGCUAACAUGAGGAUCACCCAUGUGUUAUACUUAAUAUAGGAUAUGUUUAUACUUUUUGGGCAGAAGGAUGGCCUAUAU”: the “apparent Kd” value by setting is: under setting [3], 36.4 nM; under setting [4], 27.3 nM.
Turning to “UCCUUGUCCUGAGGAUAUCCGUGGUUCCCGAAAGGAGAAGGCAGGACAUGAGGAUCACCCAUGUACCCAGAUAUCGUACAGAGA”, the “apparent Kd” value is 50.4 nM under setting [1] and 360 nM under setting [2].
Consider “GGUCCACAUGAGGAUCACCCAUGUUAGGAUAUCUCCCGCCUCCUCACUAGAGGCGGACAGAGAAGGAACAUCAA”, for which the “apparent Kd” value was found to be 26 nM under setting [1] and 78 nM under setting [2].
On to “AAGUCGUUAGGAUAUACAUGGAUAUACAUUUAUGUAGAACUACAUGAGGAUCACCCAUGUAGAAGGAACGAAUA”, for which the “apparent Kd” value by setting is: under setting [1], 38.2 nM; under setting [2], 54 nM.
In the case of “GGAAGCACGACGGAGCUAAGGUAGAAGGAUAUCCACGGCUAUAUCCACAUGAGGAUCACCCAUGUGGAGAAGGUCUAUCUUAAG”, the “apparent Kd” value under setting [1] came to 5.51 nM and the “apparent Kd” value under setting [2] turned out to be 8.8 nM.
Turning to “CUAAAGCAUGUAGGAUAUGCGUGGCGAAGCUAUGCAGAAGGACAUGAGGAUCACCCAUGUCUUUCCGUCUGCGUACAGACGGAA”, the “apparent Kd” value was found to be 19.1 nM under setting [1] and 52.4 nM under setting [2].
For “GUUCUUCCUGUAAGGAUAUCCAUGUAUCAAUUUAUGGAGAAGGUACAUGAGGAUCACCCAUGUCACCCGCGUUA”, the “apparent Kd” value runs as follows: under setting [1], 20.9 nM; under setting [2], 50.7 nM.
